Laboratory results published in article PMC3654155 (Bioorganic & medicinal chemistry letters, 2013).

Key:
Rtt109-Vps75 [1] = target: T1, Rtt109-Vps75 (Saccharomyces cerevisiae, UniProt Q07794); experiment: Rtt109-Vps75 HAT reaction-rate assay with H3n21 peptide, released CoA quantified; type: biochemical; settings: for Vmax, acetyl-CoA titration: 50 nM Rtt109-Vps75, 15 µM H3n21
T1 sequence (Q07794 1-436): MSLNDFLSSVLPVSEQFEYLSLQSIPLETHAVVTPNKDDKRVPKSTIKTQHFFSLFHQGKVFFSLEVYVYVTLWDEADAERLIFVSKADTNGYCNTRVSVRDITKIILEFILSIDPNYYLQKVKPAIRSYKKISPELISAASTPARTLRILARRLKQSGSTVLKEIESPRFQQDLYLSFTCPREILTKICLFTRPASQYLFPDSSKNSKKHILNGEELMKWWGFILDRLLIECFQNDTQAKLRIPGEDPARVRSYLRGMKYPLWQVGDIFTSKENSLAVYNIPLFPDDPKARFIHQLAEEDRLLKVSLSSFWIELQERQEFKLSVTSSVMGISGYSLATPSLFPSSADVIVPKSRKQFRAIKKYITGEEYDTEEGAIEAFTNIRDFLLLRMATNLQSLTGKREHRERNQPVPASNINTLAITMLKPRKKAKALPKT
T1 sequence (P53853 1-264 partner): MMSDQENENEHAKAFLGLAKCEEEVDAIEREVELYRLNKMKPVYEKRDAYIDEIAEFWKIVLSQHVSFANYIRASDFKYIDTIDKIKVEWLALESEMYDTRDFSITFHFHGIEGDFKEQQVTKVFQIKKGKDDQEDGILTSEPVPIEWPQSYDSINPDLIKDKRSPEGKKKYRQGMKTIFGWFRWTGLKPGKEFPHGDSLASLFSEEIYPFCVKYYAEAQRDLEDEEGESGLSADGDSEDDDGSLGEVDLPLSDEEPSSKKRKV

Rtt109-Vps75 [2] = target: T1, Rtt109-Vps75; experiment: Single-point HAT reactions, CoA formed by the end of a 30-minute reaction; type: biochemical; settings: data not shown
p300 [3] = target: T2, p300 (Homo sapiens, UniProt Q09472); experiment: p300 HAT reaction-rate assay with H3n21 peptide; type: biochemical, mammalian
T2 sequence (Q09472 whole entry, species assumed): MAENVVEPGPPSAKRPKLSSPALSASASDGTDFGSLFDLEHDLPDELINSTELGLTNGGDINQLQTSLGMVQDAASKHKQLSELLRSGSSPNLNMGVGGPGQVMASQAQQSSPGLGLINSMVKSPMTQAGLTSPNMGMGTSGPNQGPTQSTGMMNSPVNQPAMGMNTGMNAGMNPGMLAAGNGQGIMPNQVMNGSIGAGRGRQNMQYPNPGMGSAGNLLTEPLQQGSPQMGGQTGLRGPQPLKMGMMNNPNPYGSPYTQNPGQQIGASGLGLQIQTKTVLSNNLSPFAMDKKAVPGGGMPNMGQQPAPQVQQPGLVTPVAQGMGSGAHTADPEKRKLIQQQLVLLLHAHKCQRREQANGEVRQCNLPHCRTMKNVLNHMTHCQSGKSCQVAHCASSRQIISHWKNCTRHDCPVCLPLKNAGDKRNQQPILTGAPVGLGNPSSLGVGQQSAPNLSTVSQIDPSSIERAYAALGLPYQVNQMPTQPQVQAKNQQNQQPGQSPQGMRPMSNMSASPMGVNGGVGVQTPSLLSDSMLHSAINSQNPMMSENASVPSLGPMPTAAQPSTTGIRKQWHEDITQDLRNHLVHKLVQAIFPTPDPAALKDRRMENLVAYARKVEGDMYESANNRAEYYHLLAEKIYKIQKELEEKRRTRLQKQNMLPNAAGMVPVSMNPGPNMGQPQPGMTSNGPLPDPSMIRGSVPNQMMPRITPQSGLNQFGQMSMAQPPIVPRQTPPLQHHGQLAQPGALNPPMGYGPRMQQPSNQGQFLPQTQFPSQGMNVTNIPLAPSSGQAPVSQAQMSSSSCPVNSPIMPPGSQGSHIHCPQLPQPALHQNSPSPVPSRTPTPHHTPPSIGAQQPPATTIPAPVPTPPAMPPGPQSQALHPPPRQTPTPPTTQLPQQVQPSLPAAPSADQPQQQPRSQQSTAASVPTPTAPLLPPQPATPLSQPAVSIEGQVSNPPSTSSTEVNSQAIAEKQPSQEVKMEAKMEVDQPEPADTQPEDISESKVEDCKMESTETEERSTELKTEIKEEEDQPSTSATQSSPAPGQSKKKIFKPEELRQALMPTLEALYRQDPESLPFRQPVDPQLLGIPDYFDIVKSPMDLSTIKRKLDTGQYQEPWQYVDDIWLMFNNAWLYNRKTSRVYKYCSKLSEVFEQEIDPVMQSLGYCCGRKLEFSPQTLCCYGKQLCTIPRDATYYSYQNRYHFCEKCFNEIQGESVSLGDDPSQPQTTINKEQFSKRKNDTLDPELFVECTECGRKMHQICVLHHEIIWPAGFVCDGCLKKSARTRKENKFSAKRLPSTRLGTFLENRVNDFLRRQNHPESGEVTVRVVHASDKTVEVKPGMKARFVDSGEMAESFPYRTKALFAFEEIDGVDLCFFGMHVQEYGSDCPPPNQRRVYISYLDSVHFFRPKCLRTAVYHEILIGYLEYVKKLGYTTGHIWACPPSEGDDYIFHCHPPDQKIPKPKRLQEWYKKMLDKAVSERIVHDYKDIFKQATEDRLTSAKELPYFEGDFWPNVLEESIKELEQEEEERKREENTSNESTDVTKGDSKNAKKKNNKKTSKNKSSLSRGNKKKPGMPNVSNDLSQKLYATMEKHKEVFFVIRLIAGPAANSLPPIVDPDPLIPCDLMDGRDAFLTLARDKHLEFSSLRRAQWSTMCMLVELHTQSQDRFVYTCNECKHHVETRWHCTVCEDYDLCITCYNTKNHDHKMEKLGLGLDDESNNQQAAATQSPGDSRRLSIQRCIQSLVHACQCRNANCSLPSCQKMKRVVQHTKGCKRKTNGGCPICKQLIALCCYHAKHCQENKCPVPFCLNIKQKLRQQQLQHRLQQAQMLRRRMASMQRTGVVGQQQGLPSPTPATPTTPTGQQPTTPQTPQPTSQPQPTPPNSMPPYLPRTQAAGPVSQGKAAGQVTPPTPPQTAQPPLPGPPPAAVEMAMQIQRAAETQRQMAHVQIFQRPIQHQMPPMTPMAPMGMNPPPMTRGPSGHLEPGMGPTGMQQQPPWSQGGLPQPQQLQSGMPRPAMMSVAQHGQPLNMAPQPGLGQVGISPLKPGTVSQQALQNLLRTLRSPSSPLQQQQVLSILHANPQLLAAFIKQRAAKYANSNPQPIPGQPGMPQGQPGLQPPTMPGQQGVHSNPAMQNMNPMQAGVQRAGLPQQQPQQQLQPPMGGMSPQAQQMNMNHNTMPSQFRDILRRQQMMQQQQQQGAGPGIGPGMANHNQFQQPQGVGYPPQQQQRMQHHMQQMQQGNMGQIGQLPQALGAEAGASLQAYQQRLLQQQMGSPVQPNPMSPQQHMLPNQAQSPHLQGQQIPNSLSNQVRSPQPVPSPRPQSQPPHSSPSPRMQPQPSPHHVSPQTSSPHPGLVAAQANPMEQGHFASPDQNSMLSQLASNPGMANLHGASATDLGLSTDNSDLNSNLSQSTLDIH
Procedure, shortened: (§1)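 Enzyme: 3.1 µg/ml (61 nM) Gcn5 or 15 µg/ml p300, with 15 µM H3n21 peptide. Enzyme and peptide pre-incubated with DMSO or test compound for 5 min at 30°C. Reactions started with 30 µM acetyl-CoA. Released CoA quantified every 2 min over the first 10 min. Rate derived by linear regression of product versus time. Compound capped at 100 µM. For p300, single-point assays were also run at 0.5–2 µM compound.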

Gcn5 = Gcn5 (Saccharomyces cerevisiae, UniProt Q03330); experiment: Gcn5 HAT reaction-rate assay with H3n21 peptide; type: biochemical
Chain of Gcn5 (Q03330 whole entry): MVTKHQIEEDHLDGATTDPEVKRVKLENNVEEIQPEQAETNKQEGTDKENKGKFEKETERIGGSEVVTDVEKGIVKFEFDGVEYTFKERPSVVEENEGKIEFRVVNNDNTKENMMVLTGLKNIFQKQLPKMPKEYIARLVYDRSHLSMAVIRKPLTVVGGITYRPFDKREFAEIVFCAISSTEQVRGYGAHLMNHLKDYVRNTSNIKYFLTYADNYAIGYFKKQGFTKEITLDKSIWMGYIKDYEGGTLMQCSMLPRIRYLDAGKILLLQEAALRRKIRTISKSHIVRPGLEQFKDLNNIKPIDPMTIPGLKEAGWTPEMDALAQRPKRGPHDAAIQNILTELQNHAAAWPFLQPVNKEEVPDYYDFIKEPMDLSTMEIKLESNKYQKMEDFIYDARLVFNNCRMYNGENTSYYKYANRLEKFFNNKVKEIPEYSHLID
Procedure, shortened: as §1

Rtt109-Vps75 [4] = target: T1, Rtt109-Vps75; experiment: HAT-ELISA of H3K56 acetylation on; type: biochemical; settings: 500 nM compound, 50 nM Rtt109, 50 nM Vps75, 30 min, 30°C
Rtt109/Asf1 = Rtt109/Asf1 (Saccharomyces cerevisiae, UniProt Q07794); experiment: HAT-ELISA of H3K56 acetylation on; type: biochemical; settings: 500 nM compound, 50 nM Rtt109, 400 nM Asf1N, 30 min, 30°C
Procedure, shortened: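 Reaction mix: 50 nM Rtt109, 400 nM Asf1N and […] (H3-H4)2 tetramers, pre-incubated 5 min with DMSO or 500 nM test compound. Started with 15 µM acetyl-CoA, with water as the no-substrate control, then incubated 30 min at 30°C. H3K56ac detected by ELISA with H3K56ac-specific rabbit antiserum. Signal normalised to DMSO plus acetyl-CoA.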

p300 [5] = target: T2, p300; experiment: HAT-ELISA on; type: biochemical, mammalian; settings: 500 nM compound, 15 µg/ml p300
Rtt109-Vps75 [6] = target: T1, Rtt109-Vps75; experiment: Dialysis and time-course tests of tight binding to Rtt109-Vps75; type: biochemical
C. albicans [7] = experiment: Cellular levels of H3K56ac; type: cell-based; settings: data not shown
Saccharoyces cerevisiae [8] = experiment: Cellular levels of H3K56ac; type: cell-based; settings: data not shown
C. albicans [9] = experiment: Sensitivity to the DNA damaging agent camptothecin; type: cell-based; settings: data not shown
Saccharoyces cerevisiae [10] = experiment: Sensitivity to the DNA damaging agent camptothecin; type: cell-based; settings: data not shown
[11] = Solubility limit in HAT assays; type: physicochemical; settings: not tested above 100 µM
Rtt109 = settings: ref [14], [20]; cited from earlier work

CCC1(c2ccccc2)NC(=O)N(CC(=O)N(C)Cc2c(F)cccc2Cl)C1=O (stereo not shown) [SAR9]
effect on reaction rates, dose response (Rtt109-Vps75 [1]; 100 nM – 1 µM compound, 50 nM Rtt109-Vps75): minimal inhibition even at the highest concentration tested
inhibition of acetylation by Rtt109-Vps75 in single-point HAT reactions (Rtt109-Vps75 [2]): not as potent as compound 1

CCCC1(c2ccccc2)NC(=O)N(CC(=O)N(C)Cc2c(F)cccc2Cl)C1=O (stereo not shown) [compound 1, N-[(2-chloro-6-fluorophenyl)methyl]-2-(2,5-dioxo-4-phenyl-4-propylimidazolidin-1-yl)-N-methylacetamide]
preference for inhibition of Rtt109 over p300 and Gcn5 (Rtt109-Vps75 [1]): greater than two order of magnitude preference
Vmax, acetyl-CoA titration (Rtt109-Vps75 [1]; 30 µM compound 1): 1.46 ± 0.08 nM/s
Vmax, acetyl-CoA titration (Rtt109-Vps75 [1]; 60 µM compound 1): 0.68 ± 0.09 nM/s
inhibition of Rtt109-Vps75 in single point enzyme assay (Rtt109-Vps75 [1]; 0.5 – 2 µM compound): inhibited Rtt109
inhibition of p300 in single point enzyme assay (p300 [3]; 0.5 – 2 µM compound): without inhibiting p300
enzyme reaction rate remaining, p300 (p300 [3]; compound up to 100 µM, 15 µg/ml p300): ≥ 80 % activity
inhibition of HAT activity of p300 (p300 [3]; dose response up to 100 µM): did not significantly inhibit
enzyme reaction rate remaining, Gcn5 (Gcn5; compound up to 100 µM, 61 nM Gcn5): ≥ 80 % activity
inhibition of HAT activity of Gcn5 (Gcn5; dose response up to 100 µM): did not significantly inhibit
inhibition of H3K56 acetylation by Rtt109-Vps75 (Rtt109-Vps75 [4]): inhibited acetylation
inhibition of H3K56 acetylation by Rtt109/Asf1 (Rtt109/Asf1): inhibited acetylation
inhibition of p300 HAT activity on (H3-H4)2 tetramers (p300 [5]): no inhibitory effect
time course of inhibition (Rtt109-Vps75 [6]; 1 µM Rtt109-Vps75 with 1.0 µM compound 1, incubated 0-60 minutes on ice): the degree of inhibition increased during the entire 60 minutes
mode of inhibition (Rtt109-Vps75 [6]; from substrate titrations, dialysis and enzyme-concentration dependence): tight or perhaps irreversible inhibitor
effect on cellular levels of H3K56ac (C. albicans [7]): have not observed that compound 1 is able to affect
effect on cellular levels of H3K56ac (Saccharoyces cerevisiae [8]): have not observed that compound 1 is able to affect
effect on sensitivity to camptothecin (C. albicans [9]): have not observed that compound 1 is able to affect
effect on sensitivity to camptothecin (Saccharoyces cerevisiae [10]): have not observed that compound 1 is able to affect
solubility in assay [11]: solubility limitations

CC(=O)N[C@@H](CCCCNC(=O)CSCCNC(=O)CCNC(=O)[C@H](O)C(C)(C)COP(=O)(O)OP(=O)(O)OC[C@H]1O[C@@H](n2cnc3c(N)ncnc32)[C@H](O)[C@@H]1OP(=O)(O)O)C(N)=O [Lys-CoA]
effect on Rtt109 catalysis (Rtt109): do not affect Rtt109 catalysis
